Data set [1] has as its system Human betaherpesvirus 5. The data set is described as follows: Antiviral activity against HCMV Towne infected in human HFF cells assessed as reduction in viral DNA yields in the supernatant at 5 uM treated with compound following viral infection at MOI of 0.1 PFU/cell by US17 real time PCR analysis. Type of data set: functional, organism-based. The conditions noted are these: strain Towne. A digest of the protocol: (§1)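 At set time points supernatants were harvested and cells lysed for DNA. Cell-associated viral DNA and supernatant viral DNA quantified by real-time PCR targeting a 151-bp conserved US17 region.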
For orientation: In qPCR the cycle at which signal appears reflects the starting amount.

Data set [2] concerns Human betaherpesvirus 5. The data set is described as follows: Antiviral activity against pp28-luciferase expressing HCMV Towne infected in human HFF cells assessed as reduction in viral replication treated with compound at 24 hrs post viral infection at MOI of 1 PFU/cell and measured after 3 days by luciferase reporter gene assay. Type of data set: functional, organism-based. The settings on record: strain Towne. The method in brief: (§2)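 Time-of-addition in HFFs infected with HCMV Towne (MOI 1). Add-on: compound added at 0, 6, 24 or 48 hpi. Removal: compound added right after infection and washed out after 0, 6, 24 or 48 h. Luciferase read at 72 hpi.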
In general terms: In a reporter assay the amount or activity of a reporter protein is the signal.

Data set [3] relates to Human betaherpesvirus 5. The data set is described as follows: Antiviral activity against HCMV Towne infected in human HFF cells assessed as reduction in viral entry into host cell by measuring nuclear localization of pp65 at 5 uM treated with compound for 24 hrs followed by viral infection at MOI of 0.01 to 1 PFU/cell measured at 2 hrs post infection by immunofluorescence microscopy. The settings on record: strain Towne. Type of data set: functional, organism-based. The method in brief:
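HFFs on chamber slides pretreated 24 h with compound diluted in serum-free medium, then infected with HCMV Towne for 2 h. Heparin 30 μM as positive entry-block control. Cells methanol-fixed, then stained with anti-pp65 (1:50) and rhodamine anti-mouse IgG, with DAPI. Nuclear pp65 viewed by fluorescence microscopy at 40x; repeated three times.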

For the next data set, the system named is Human gammaherpesvirus 4. The data set is described as follows: Antiviral activity against EBV infected in human AKATA cells assessed as reduction in IgG-induced lytic virus replication measured at 48 hrs post-lytic induction by qRT-PCR analysis. The conditions noted are these: human gammaherpesvirus 4, 48 h; read-out: EC50. Type of data set: functional, organism-based.

In a further data set the test system is Human alphaherpesvirus 2. The experiment in a line: Antiviral activity against HSV 2 infected in African green monkey Vero cells assessed as reduction in plaque formation incubated for 36 hrs by crystal violet staining based assay. Type of data set: functional, organism-based. A digest of the protocol:
(§3)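 Plaque reduction in Vero cells: virus adsorbed 60 min, then compound added in a carboxymethylcellulose overlay. Plaques counted after 36 h by crystal violet staining.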

Data set [4] concerns Human betaherpesvirus 5. The data set is described as follows: Antiviral activity against pp28-luciferase expressing HCMV Towne infected in human HFF cells assessed as reduction in viral replication treated with compound immediately after viral infection at MOI of 1 PFU/cell followed by compound washout after 6 hrs and measured after 3 days by luciferase reporter gene assay. The data set is classed as functional. The conditions noted are these: strain Towne. The method in brief: as §2

In data set [5] the test system is Human betaherpesvirus 5. The data set is described as follows: Antiviral activity against HCMV Towne infected in human HFF cells assessed as reduction in viral DNA replication at 5 uM treated with compound following viral infection at MOI of 0.1 PFU/cell by US17 real time PCR analysis. Type of data set: functional, organism-based. The conditions noted are these: strain Towne. A digest of the protocol: as §1

The nature of data set [6]: Antiviral activity against Mouse Cytomegalovirus Smith (ATCC VR-1399) infected in mouse MEF cells assessed as reduction in plaque formation measured after 3 days by crystal violet staining based assay. Type of data set: functional, cell-based, Murine cytomegalovirus (strain Smith). The method in brief:
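Plaque reduction with MCMV Smith in mouse embryonic fibroblasts, with compound in a carboxymethylcellulose overlay. Assay ended at 3 days and plaques counted after crystal violet staining.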

For a further data set, the system named is Human alphaherpesvirus 1. The data set is described as follows: Antiviral activity against HSV 1 infected in African green monkey Vero cells assessed as reduction in plaque formation incubated for 36 hrs by crystal violet staining based assay. The data set is classed as functional, organism-based. The conditions noted are these: vero. A digest of the protocol:
as §3

The subject of data set [7] is Human betaherpesvirus 5. The experiment in a line: Antiviral activity againstpp28-luciferase expressing HCMV Towne infected in human HFF cells assessed as reduction in viral replication treated with compound following viral infection at MOI of 1 PFU/cells measured after 3 days in presence of GCV by luciferase reporter gene assay. Type of data set: functional, organism-based. The settings on record: Human betaherpesvirus 5, strain Towne, 72 h. A digest of the protocol:
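HFFs in 96-well plates were infected with pp28-luciferase Towne HCMV, in which luciferase is driven by the UL99 late promoter, at MOI 1. A dose-response of each drug alone gave its EC₅₀. Combinations started at twice each EC₅₀ in DMEM with 4% FBS, followed by two-fold serial dilutions, and were added after infection. Luciferase was read in cell lysates at 72 hpi. The Bliss ratio is observed over expected inhibition.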

Data set [8] has as its system Human betaherpesvirus 5. The experiment in a line: Antiviral activity against pp28-luciferase harboring UL97 C607Y mutant expressing GCV-resistant HCMV Towne infected in human HFF cells assessed as reduction in viral replication at 1 to 5 uM treated with compound following viral infection at MOI of 0.1 PFU/cell and measured at 72 hrs post infection by luciferase reporter gene assay. The data set is classed as functional, organism-based. The settings on record: strain Towne. The method in brief:
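HFFs infected with GCV-resistant pp28-luciferase Towne (MOI 0.1), then treated with a compound dilution series. Luciferase, driven by the UL99 late promoter, read in cell lysates at 72 hpi. Data are mean ± SD of triplicates from a single experiment.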

Data set [9] relates to Human betaherpesvirus 5. The data set is described as follows: Antiviral activity against HCMV Towne infected in human HFF cells assessed as reduction in plaque formation treated with compound following viral infection at MOI of 1 PFU/cell and measured at 10 days post-infection in presence of letermovir by crystal violet staining based assay. The data set is classed as functional, organism-based. The settings on record: Human betaherpesvirus 5, strain Towne, 240 h.

The next data set deals with HFF. The experiment in a line: Cytotoxicity against human HFF cells assessed as reduction in cell viability incubated for 72 hrs or 10 days by MTT assay. Type of data set: cell-based. A digest of the protocol:
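MTT assay on uninfected cells exposed to compound for 72 h or 8–10 days, matching the antiviral assay durations. MTT (5 mg/mL stock in PBS) added, then 2–3 h at 37 °C. Formazan absorbance read at 560 nm.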
A general note: Formazan colour is commonly taken as a measure of viable cells.

Data set [10] deals with Human betaherpesvirus 5. The experiment in a line: Antiviral activity against HCMV TB40 infected in human HFF cells assessed as reduction in plaque formation treated with compound following viral infection and incubated for 8 to 10 days by crystal violet staining based assay. The data set is classed as functional, organism-based. The settings on record: Human betaherpesvirus 5, TB40, HFF.

The test system of data set [11] is Human betaherpesvirus 5. The experiment in a line: Inhibition of viral protein expression in HCMV Towne infected in human HFF cells assessed as reduction in IE1 expression at 0.3 to 10 uM treated with compound following viral infection at MOI of 1 PFU/cell measured at 72 hrs post infection by Western blot analysis. The data set is classed as functional, organism-based. The settings on record: strain Towne. The method in brief:
(§4)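 HFFs infected with HCMV Towne (MOI 1), then treated with compound. Lysates taken at 72 hpi, equal protein loaded on 8–10% Tris-glycine SDS-PAGE and transferred to PVDF. Primary antibodies overnight at 4 °C, HRP secondary, chemiluminescent detection; β-actin as loading control.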

Data set [12] deals with Human betaherpesvirus 5. The data set is described as follows: Antiviral activity against HCMV TB40 infected in human HFF cells assessed as reduction in plaque formation at 0.75 to 10 uM treated with compound following viral infection at […] measured after 8 days by crystal violet staining analysis. The data set is classed as functional, organism-based. A digest of the protocol:
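HFFs (2 × 10⁵/well) infected with HCMV TB40 at about 100 plaques/well for 90 min. Inoculum removed, then DMEM with 0.5% CMC, 4% FBS and compound added. Incubated at 37 °C; plaques stained with crystal violet and counted at 8 dpi. Experiment repeated three times; one representative shown.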

The test system of data set [13] is Human betaherpesvirus 5. The data set is described as follows: Inhibition of viral protein expression in HCMV Towne infected in human HFF cells assessed as reduction in IE2 expression at 0.3 to 10 uM treated with compound following viral infection at MOI of 1 PFU/cell measured at 72 hrs post infection by Western blot analysis. Type of data set: functional, organism-based. The conditions noted are these: strain Towne. The method in brief: as §4

In data set [14] the test system is Human betaherpesvirus 5. The experiment in a line: Antiviral activity against HCMV Towne infected in human HFF cells assessed as reduction in plaque formation treated with compound following viral infection and incubated for 8 to 10 days by crystal violet staining based assay. The conditions noted are these: Human betaherpesvirus 5, strain Towne. The data set is classed as functional, organism-based.

Data set [15] has as its system Human betaherpesvirus 5. The data set is described as follows: Antiviral activity against GCV-resistant HCMV Towne infected in human HFF cells assessed as reduction in plaque formation treated with compound following viral infection and incubated for 8 to 10 days by crystal violet staining based assay. Type of data set: functional, organism-based. The settings on record: Human betaherpesvirus 5, strain Towne.

This note sets out measurements from ChEMBL document CHEMBL4354867, “Validation and Characterization of Five Distinct Novel Inhibitors of Human Cytomegalovirus” (J Med Chem, 2020).

The source made the active and inactive calls. No cut-off for these calls is given here.

For `Nc1nc2c(ncn2COC(CO)CO)c(=O)[nH]1` [GANCICLOVIR], the result in the data set on Human betaherpesvirus 5 [1], in the data set on Human betaherpesvirus 5 [4] and in the data set on Human betaherpesvirus 5 [5] was Active. The outcome with Human betaherpesvirus 5 [2] and in the data set with Human betaherpesvirus 5 [3] was inactive. Also, the EC50 (commonly the concentration at which the effect is half-maximal) in the data set on Human gammaherpesvirus 4 turned out to be 5200 nM; in the data set with Human alphaherpesvirus 2 (Human alphaherpesvirus 2, Vero, 36 h, read-out: EC50), 580 nM; in data set [6] (Murid betaherpesvirus 1, ATCC VR-1399, MEF, 72 h, read-out: EC50) it was 960 nM.

Turning to `CCN1CCN(CCCNC(=O)c2ccc3c(c2)sc2nc(-c4ccc(OC)cc4)cn23)CC1`, the 50% effective concentration (EC50) entry in the data set with Human alphaherpesvirus 1 is “Not Active”; in the data set on Human betaherpesvirus 5 [7], 690 nM; with Human betaherpesvirus 5 [9], 610 nM; in the data set on Human gammaherpesvirus 4, 1920 nM; in the data set on Human alphaherpesvirus 2 (vero), “Not Active”; with Human betaherpesvirus 5 [10] it was 1210 nM. Besides, the EC50 entry in data set [6] (mef) is “Not Active”; with Human betaherpesvirus 5 [14] it was 850 nM; in the data set on Human betaherpesvirus 5 [15], 840 nM. Also, the result in the data set on Human betaherpesvirus 5 [8], with Human betaherpesvirus 5 [1], in the data set with Human betaherpesvirus 5 [4], in the data set with Human betaherpesvirus 5 [12] and with Human betaherpesvirus 5 [5] was Active. Also, the outcome in the data set with Human betaherpesvirus 5 [2] was inactive. Also, the 50% cytotoxic concentration (CC50) (in general, the concentration at which the toxic effect on the cells reaches its halfway point) with HFF is 70900 nM. Also, the inhibition result in the data set on Human betaherpesvirus 5 [11] and in the data set on Human betaherpesvirus 5 [13] was “Active” in each case.
